# SKN-1 block = suppressors of acrylamide-induced Pgst-4::GFP reporter in worms, primary screen, SKN-1 inhibitor project, whole organism, uHTS, GFP/RFP fluorescence ratio, strain VP596 | 360,000 compounds, 0.49% hits | inhibition, % at 21.8 µM | C. elegans VP596 Pgst-4::GFP/RFP ratio, 24 h;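 active = interference check ratio from 0.5 to 1.5 plus GFP to RFP signal ratio inhibition reaching or exceeding a fixed threshold, cut at about 30% in these data, passing the limit was not always enough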
# hiPSC survival = enhancers of single-cell hiPSC survival, primary screen, ATPlite luminescence. 100% = ROCK inhibitor wells, 0% = DMSO. survival enhancement, % at 20 µM. 360,000 compounds, 0.044% hits. AID 602274, 2012; in the data active = survival enhancement above about 18%;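 note: cells exposed to compounds for 16 hours before the ATP read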
# PREPL inh = PREPL enzyme inhibitors, primary screen, biochemical, fluorescence polarization. 320,000 compounds, 0.68% hits. AID 2751, 2010. recombinant PREPL, fluorescence polarization activity-based probe. Prolyl endopeptidase-like (Homo sapiens), Q4J6C6. inhibition, % at 5.96 µM; in the data active = inhibition above about 43%;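 note: 0% = enzyme with DMSO and 100% = wells lacking enzyme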
# eLon inh = inhibitors of E. coli Lon protease, primary screen, biochemical, fluorescence polarization; P0A9M0; purified E. coli Lon protease; inhibition, % at 7.94 µM; 360,000 compounds, 0.42% hits; AID 602123, 2011; in the data active = inhibition above about 13%, passing the limit was not always enough;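 note: 0% = enzyme with probe and DMSO and 100% = no enzyme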
# MT1-MMP act inh = blockers of MT1-MMP proenzyme processing, primary screen, HT1080 RFP-PRO-GFP cells, GFP/RFP fluorescence | GFP/RFP ratio fluorescence, overnight; percent of plate control window, DMSO zero | AID 651647, 2012 | Matrix metalloproteinase-14 (Homo sapiens), P50281 | GFP/RFP ratio change, % at 20 µM | 360,000 compounds, 0.061% hits;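 active = GFP/RFP ratio change of at least 30% with cell ATP level not reduced by more than half and red fluorescence within 50% of control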
#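 system = RFP-PRO-GFP reporter HT1080 cells | dosing = 20 µM single dose, 1% DMSO | timing = overnight cell settling, then overnight compound exposure, 37 °C, 5% CO2 | read-out basis = GFP/RFP fluorescence ratio | controls = DMSO and RFP-L50D-GFP cell wells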
# TbMetRS inhib = T. brucei MetRS inhibitors, primary screen, biochemical, luminescence | methionyl-tRNA synthetase (Trypanosoma brucei brucei) | purified T. brucei MetRS, ATP depletion, Kinase-Glo luminescence | inhibition, % at 11.9 µM | 360,000 compounds, 0.4% hits | AID 624268, 2012;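 active = inhibition above a per-plate cutoff of the control wells' mean inhibition plus 3 SD, cut at about 5.5% in these data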;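 note: 0% = DMSO wells median and 100% = median of wells with control inhibitor compound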
#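 Dosing: 11.9 µM compound single dose, 0.9% DMSO; Assay system: purified T. brucei MetRS enzyme; Measured by: Kinase-Glo luciferase luminescence reporting remaining unconsumed ATP; Schedule: 15 min plus 2 h at 25 °C.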
# eLon confirm = E. coli Lon protease inhibitor retest, confirmation, biochemical, fluorescence polarization. shares compounds with eLon inh. purified E. coli Lon. inhibition, % at 7.94 µM. 1,400 compounds, 31% hits. AID 602230, 2012; in the data active = inhibition above about 16%;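 note: 0% = enzyme with probe and DMSO and 100% = no enzyme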
# * hit, by the source's call; · = not tested or not shown. In the library only some 1.8% were active in any assay of this set; here they are far more common.
SMILES,SKN-1 block,hiPSC survival,PREPL inh,eLon inh,MT1-MMP act inh,TbMetRS inhib,eLon confirm
Cc1cccc(C)c1NC(=O)COC(=O)c1cccc2c1C(=O)c1ccccc1C2=O,9.0,-1.4,1.0,-13.3,-7.0,-0.7,·
COc1cccc(C(=O)NC(C)CCc2ccccc2)c1 (centres undefined),10.9,-0.3,2.3,-1.0,-1.0,1.4,·
CC(=O)N(/N=C1\Sc2ccccc2C1=O)c1ccccc1,13.2,-3.9,·,-8.8,-3.9,0.2,·
CCN(CC)C(=O)n1c(Cc2ccccc2)nc2ccccc21,-6.9,-0.5,-7.3,-1.2,0.3,-1.4,·
NC(=O)c1ccc2c(=O)c(O)c(-c3cc(Cl)c(N)c(Cl)c3)[nH]c2c1,-6.4,-0.9,8.5,52.2*,1.9,-0.1,19.5*
C=CCOC(=O)C1=C(C)Nc2nnnn2C1c1cc(OC)ccc1OC (centres undefined),8.4,0.9,-4.7,-1.2,-0.9,-0.2,·
CCC1OC23CCCCC2C(C#N)(C(=N)O3)C1(C#N)C#N (centres undefined),54.6,-0.2,1.0,28.4*,-10.6,-0.9,9.6
N#Cc1c(N2CCN(c3ccc([N+](=O)[O-])cc3)CC2)[n+](=O)c2ccc(Cl)cc2n1[O-],13.2,-0.6,·,134.1*,-32.6,1.0,43.2*
O=c1ccn(Cc2ccccc2)c(SCc2ccccc2)n1,0.5,4.0,·,0.4,5.0,0.1,·
CCCOc1ccc(/C=C/C(=O)Nc2ccc([N+](=O)[O-])cc2)cc1,18.5,-2.7,-3.5,18.7*,-2.0,-0.2,-102.1
CCC1CCCCN1C(=O)CCNS(=O)(=O)c1ccc2c(c1)oc(=O)n2C (centres undefined),9.6,-0.2,1.7,1.6,1.1,-0.7,·
N#CC12COC3(CCCCC3C1(C#N)C#N)OC2=N (centres undefined),44.8,6.2,20.5,46.4*,-9.6,0.9,-24.2
OC(C#Cc1ccccn1)c1cccs1 (centres undefined),21.0,-3.2,5.4,30.3*,-17.6,-0.3,5.3
CC1CCN(C(=O)C(=O)c2cn(CC(=O)N3CCCCCC3)c3ccccc23)CC1,16.3,-0.5,4.4,5.3,-4.6,-0.4,·
c1ccc(COc2ncnc3c2ncn3CCCNCC(c2ccccc2)c2ccccc2)cc1,10.4,-3.5,·,-3.6,-25.8,-0.2,·
CCOC(=O)c1ccc(CN2C(=O)c3ccccc3S2(=O)=O)cc1,3.0,0.3,-11.1,-6.4,1.5,0.5,·
O=C(O)CCCNc1cc(N2CCN(C(=O)c3ccco3)CC2)c2noc3c2c1C(=O)c1ccccc1-3,47.0,-0.6,32.5,26.3*,-21.7,-0.3,131.9*
O=C(Cn1c(C(F)(F)F)nc2ccccc21)c1ccc(Br)cc1,-18.5,-0.8,-7.9,-4.4,-4.6,-0.7,·
C=CCOC(=O)C1=C[C@H](c2coc3ccccc3c2=O)[C@@H](CCCO)[C@H](OCC)O1,8.4,-1.1,-3.1,26.4*,-3.3,0.3,1.3
CSCC(=O)N1CCCC(CNC(=O)c2ccc(-c3ccccc3)cc2)C1 (centres undefined),10.5,-0.5,40.9,-4.1,-1.1,-0.2,·
COC(=O)Cn1cnc2c(oc3ccccc32)c1=O,-4.6,1.5,-5.8,22.3*,-2.9,-0.1,-1.9
CC(=O)c1c(C)[nH]c(C(=O)OCC(=O)N(Cc2ccccc2)C(C)(C)C)c1C,14.5,-0.4,·,70.8*,2.3,-0.3,-63.4
Cc1ccccc1OCC(=O)Nc1ccc2c(c1)C(=O)c1ccccc1C2=O,-14.2,-2.9,14.2,3.9,5.8,-1.4,·
CC(=O)c1c(C)[nH]c(C(=O)CSc2nnc(-c3ccccc3)n2Cc2ccc3c(c2)OCO3)c1C,-25.2,-1.6,-3.3,17.8*,-0.2,-2.0,4.3

# Source: PubChem (several laboratories)
